Laboratory results from ChEMBL document CHEMBL4033721, “Design, synthesis and evaluation of indole-2-carboxamides with pan anti-mycobacterial activity” (Bioorg Med Chem, 2017).
Converted amounts (≈) assume the structure as drawn.

How the values were obtained:
[1] = system: Mycobacteroides abscessus; test: Antimycobacterial activity against Mycobacterium abscessus ATCC 19977 after 8 days by resazurin microtiter based colorimetric assay; format: functional; details: ATCC 19977, 192 h
Procedure, shortened: (§1)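 Resazurin microtiter plate MIC, read by visual scan for growth, in Mueller Hinton II broth. Strains include clinical isolates of M. abscessus complex, M. chelonae, M. avium, M. intracellulare, M. xenopi, P. aeruginosa PAO-1 and S. aureus ATCC 25923.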

[2] = Antimycobacterial activity against Mycobacterium bolletii ATCC 14472 after 8 days by resazurin microtiter based colorimetric assay; format: functional; details: Mycobacteroides abscessus, ATCC 14472, 192 h; procedure, shortened: as §1
Mycobacteroides chelonae = test: Antimycobacterial activity against Mycobacterium chelonae ATCC 35752 after 8 days by resazurin microtiter based colorimetric assay; format: functional; details: ATCC 35752, 192 h; procedure, shortened: as §1
[3] = Antimycobacterial activity against Mycobacterium massiliense isolate CRM0019 after 8 days by resazurin microtiter based colorimetric assay; format: functional, Mycobacterium abscessus subsp. massiliense; details: Mycobacteroides abscessus, isolate CRM0019, 192 h; procedure, shortened: as §1
[4] = Antimycobacterial activity against Mycobacterium massiliense isolate CIP108297 after 8 days by resazurin microtiter based colorimetric assay; format: functional, Mycobacterium abscessus subsp. massiliense; details: Mycobacteroides abscessus, isolate CIP108297, 192 h; procedure, shortened: as §1
[5] = system: Mycobacterium tuberculosis; test: Antimycobacterial activity against Mycobacterium tuberculosis H37Rv MC2-6206 after 8 days by resazurin microtiter based colorimetric assay; format: functional; details: H37Rv MC2-6206, 192 h
Procedure, shortened: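 MIC was measured by resazurin microtiter colorimetric assay with visual growth scoring. Medium was 7H9-ADC–0.05% tyloxapol with 0.2% casaminoacids, 48 µg/ml pantothenate and 50 µg/ml L-leucine.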

Mycobacterium avium = test: Antimycobacterial activity against Mycobacterium avium isolate 104 after 8 days by resazurin microtiter based colorimetric assay; format: functional; details: isolate 104, 192 h
Procedure, shortened: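 M. avium 104 MICs were read by resazurin microtiter colorimetric assay in 96-well plates, with growth scored visually, in Mueller Hinton II medium.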

[6] = system: Mycolicibacterium smegmatis; test: Antimycobacterial activity against Mycobacterium smegmatis isolate MC2 155 after 8 days by resazurin microtiter based colorimetric assay; format: functional; details: str. MC2 155, 192 h
Mycobacterium xenopi = test: Antimycobacterial activity against wild type Mycobacterium xenopi isolate 4042 after 8 days by resazurin microtiter based colorimetric assay; format: functional; details: isolate 4042, 192 h; procedure, shortened: as §1
[7] = system: Mycobacteroides abscessus; test: Antimycobacterial activity against Mycobacterium abscessus isolate DCI 21 after 8 days by resazurin microtiter based colorimetric assay; format: functional; details: isolate DCI 21, 192 h; procedure, shortened: as §1
[8] = system: Mycobacterium avium-intracellulare; test: Antimycobacterial activity against Mycobacterium avium-intracellulare isolate 1956 after 8 days by resazurin microtiter based colorimetric assay; format: functional; details: isolate 1956, 192 h; procedure, shortened: as §1

Row | SMILES | MIC [1] [µg/mL] | MIC [2] [µg/mL] | MIC (Mycobacteroides chelonae) [µg/mL] | MIC [3] [µg/mL] | MIC [4] [µg/mL] | MIC [5] [µg/mL] | MIC (Mycobacterium avium) [µg/mL] | MIC [6] [µg/mL] | MIC (Mycobacterium xenopi) [µg/mL] | MIC [7] [µg/mL] | MIC [8] [µg/mL]
1 | O=C(NC1CCCCCCC1)c1cc2ccccc2[nH]1 | > 32 | 32 (≈ 118 µM) | > 32 | 32 (≈ 118 µM) | > 32 | 0.39 (≈ 1.44 µM) | > 32 | 25 (≈ 92.5 µM) | 2 (≈ 7.4 µM) | > 32 | > 32
2 | CCCCCCCCNC(=O)c1cc2ccccc2[nH]1 | > 32 | > 32 | > 32 | > 32 | > 32 | > 10 | – | > 25 | – | > 32 | –
3 | O=C(NC1CCCCC1)c1cc2ccccc2[nH]1 | > 32 | > 32 | > 32 | > 32 | > 32 | > 10 | – | > 25 | – | > 32 | –
4 | Cc1cc(C)c2cc(C(=O)NC3C4CC5CC(C4)CC3C5)[nH]c2c1 (stereo unspecified) | > 32 | > 32 | > 32 | > 32 | > 32 | 0.04 (≈ 0.124 µM) | > 32 | > 20 | 0.5 to 1 (≈ 1.55 to 3.1 µM) | > 32 | > 32
5 | CCCCCCCCNC(=O)c1cc2c(C)cc(C)cc2[nH]1 | > 32 | > 32 | > 32 | > 32 | > 32 | > 20 | > 32 | 2.5 to 5 (≈ 8.32 to 16.6 µM) | > 32 | > 32 | > 32
6 | CCCCCCCNC(=O)c1cc2c(C)cc(C)cc2[nH]1 | > 32 | 32 (≈ 112 µM) | > 32 | > 32 | > 32 | > 5 | > 32 | 5 (≈ 17.5 µM) | > 32 | > 32 | > 32
7 | O=C(NCC12CC3CC(CC(C3)C1)C2)c1cc2ccccc2[nH]1 | 2 (≈ 6.48 µM) | 2 (≈ 6.48 µM) | 1 (≈ 3.24 µM) | > 32 | 2 (≈ 6.48 µM) | > 5 | > 32 | > 20 | 4 (≈ 13 µM) | 2 (≈ 6.48 µM) | > 32
8 | CCC12CC3CC(C1)CC(NC(=O)c1cc4c(C)cc(C)cc4[nH]1)(C3)C2 | > 32 | > 32 | > 32 | > 32 | > 32 | 0.039 (≈ 0.111 µM) | > 32 | > 20 | > 32 | > 32 | > 32
9 | Cc1cc(C)c2cc(C(=O)NCc3cccc(Cl)c3)[nH]c2c1 | > 32 | > 32 | > 32 | > 32 | > 32 | > 5 | – | > 20 | – | > 32 | –
10 | Cc1cc(C)c2cc(C(=O)NCC34CC5CC(CC(C5)C3)C4)[nH]c2c1 | > 32 | > 32 | > 32 | > 32 | > 32 | 0.16 (≈ 0.476 µM) | > 32 | > 20 | 1 (≈ 2.97 µM) | > 32 | > 32
11 | CC(NC(=O)c1cc2ccccc2[nH]1)C12CC3CC(CC(C3)C1)C2 (stereo unspecified) | 16 (≈ 49.6 µM) | 16 (≈ 49.6 µM) | 2 (≈ 6.2 µM) | 8 (≈ 24.8 µM) | 8 (≈ 24.8 µM) | > 5 | > 32 | > 20 | 8 (≈ 24.8 µM) | 16 (≈ 49.6 µM) | 32 (≈ 99.2 µM)
12 | Cc1cc(C)c2cc(C(=O)NC3CCCC3)[nH]c2c1 | 4 (≈ 15.6 µM) | 2 (≈ 7.8 µM) | 2 (≈ 7.8 µM) | 8 (≈ 31.2 µM) | 8 (≈ 31.2 µM) | 2.5 (≈ 9.75 µM) | > 32 | 5 (≈ 19.5 µM) | 8 to 16 (≈ 31.2 to 62.4 µM) | 4 (≈ 15.6 µM) | > 32
13 | C[C@H]1CC[C@H](NC(=O)c2cc3ccccc3[nH]2)CC1 | > 32 | > 32 | > 32 | > 32 | > 32 | > 10 | – | > 25 | – | > 32 | –
14 | CCC12CC3CC(C1)CC(NC(=O)c1cc4ccccc4[nH]1)(C3)C2 | > 32 | > 32 | > 32 | > 32 | > 32 | 1.25 (≈ 3.88 µM) | > 32 | > 20 | 1 to 2 (≈ 3.1 to 6.2 µM) | > 32 | > 32
15 | O=C(NC1CCCC1)c1cc2ccccc2[nH]1 | > 32 | > 32 | > 32 | > 32 | > 32 | > 10 | – | > 25 | – | > 32 | –
16 | O=C(NC1C2CC3CC(C2)CC1C3)c1cc2ccccc2[nH]1 (stereo unspecified) | > 32 | 32 (≈ 109 µM) | > 32 | 32 (≈ 109 µM) | > 32 | 0.39 (≈ 1.32 µM) | > 32 | > 25 | 2 (≈ 6.79 µM) | > 32 | > 32
17 | O=C(NCc1cccc(Cl)c1)c1cc2ccccc2[nH]1 | > 32 | > 32 | > 32 | > 32 | > 32 | > 5 | – | > 20 | – | > 32 | –
18 | CCCCCCCNC(=O)c1cc2ccccc2[nH]1 | > 32 | > 32 | > 32 | > 32 | > 32 | > 10 | – | > 25 | – | > 32 | –
19 | CC1CCC(NC(=O)c2cc3ccccc3[nH]2)CC1 (mixture of isomers) | > 32 | 16 | 16 | 16 | 16 | 5 | > 32 | 12.5 | 16 | > 32 | > 32
20 | O=C(NC1CCCCCC1)c1cc2ccccc2[nH]1 | > 32 | > 32 | > 32 | > 32 | > 32 | > 5 | – | > 20 | – | > 32 | –
